Source: ChEMBL document CHEMBL4808183, “Betulonic Acid Derivatives Interfering with Human Coronavirus 229E Replication via the nsp15 Endoribonuclease” (J Med Chem, 2021)
pEC50: −log10 of the molar value. Activity calls are given as the source filed them. No cut-off for these calls is given here.

Legend:
[1] = (§1) Antiviral activity against Human coronavirus 229E infected in human embryonic lung fibroblast cells assessed as reduction in virus-induced cytopathic effect incubated for 5 days by MTS cell viability assay; format: functional, cell-based; settings: 120 h
How it was run: (§2)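 Confluent HEL cell cultures given serial compound dilutions together with HCoV-229E at MOI 100 and held 5 days at 35 °C. Virus-induced CPE was scored by microscopy. MTS reagent was then added and absorbance at 490 nm read 24 h later. EC50 was taken from the MTS or microscopic read-out and CC50 from MTS. SI = CC50/EC50, both by MTS. Mean ± SEM of three independent experiments.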

[2] = Antiviral activity against Human coronavirus 229E infected in human embryonic lung fibroblast cells assessed as reduction in virus-induced cytopathic effect incubated for 5 days by microscopy; format: functional, cell-based; settings: 120 h; how it was run: as §2
[3] = Cytotoxicity against mock-infected human embryonic lung fibroblast cells incubated for 5 days by MTS assay; format: cell-based; settings: time 5 day; how it was run: as §2
[4] = as §1, with “Selectivity index, ratio of CC50 for cytotoxicity against mock-infected human embryonic lung fibroblast cells incubated for 5 days by MTS assay to EC50 for antiviral” for “Antiviral”; format: toxicity, cell-based; settings: time 5 day, read-out: Ratio CC50/EC50; how it was run: as §2
[5] = system: Human immunodeficiency virus; experiment: Antiviral activity against HIV; format: functional, organism-based
[6] = system: Herpes simplex virus unknown type; experiment: Antiviral activity against Herpes simplex virus; format: functional
[7] = system: Vaccinia virus; experiment: Antiviral activity against Vaccinia virus; format: functional, organism-based; settings: Orthopoxvirus vaccinia
[8] = system: Human adenovirus 2; experiment: Antiviral activity against Adenovirus; format: functional
[9] = system: Vesicular stomatitis virus; experiment: Antiviral activity against Vesicular stomatitis virus; format: functional, organism-based
[10] = system: Coxsackievirus B4; experiment: Antiviral activity against Coxsackie B4 virus; format: functional, organism-based
[11] = system: Respiratory syncytial virus; experiment: Antiviral activity against Respiratory syncytial virus; format: functional, organism-based
[12] = system: Human respirovirus 3; experiment: Antiviral activity against Parainfluenza-3 virus; format: functional, organism-based
[13] = system: Reovirus sp.; experiment: Antiviral activity against Reovirus-1; format: functional, organism-based
[14] = system: Sindbis virus; experiment: Antiviral activity against Sindbis virus; format: functional, organism-based
[15] = system: Punta Toro virus; experiment: Antiviral activity against Punta Toro virus; format: functional, organism-based
[16] = system: Yellow fever virus; experiment: Antiviral activity against Yellow fever virus; format: functional, organism-based
[17] = system: Influenza A virus; experiment: Antiviral activity against Influenza virus; format: functional

Row | Compound | pEC50 [1] | pEC50 [2] | CC50 at 120 h [3] [µM] | selectivity ratio at 120 h [4] | Activity [5] | Activity [6] | Activity [7] | Activity [8] | Activity [9] | Activity [10] | Activity [11] | Activity [12] | Activity [13] | Activity [14] | Activity [15] | Activity [16] | Activity [17]
1 | C=C(C)[C@@H]1CC[C@]2(C(=O)O)CC[C@]3(C)[C@H](CC[C@@H]4[C@@]5(C)Cc6nnn(Cc7ccco7)c6C(C)(C)[C@@H]5CC[C@]43C)[C@@H]12 | 5.59 | 5.96 | 20 | 8 | inactive | inactive | inactive | inactive | inactive | inactive | inactive | inactive | inactive | inactive | inactive | inactive | inactive
2 | C=C(C)[C@@H]1CC[C@]2(C(=O)O)CC[C@]3(C)[C@H](CC[C@@H]4[C@@]5(C)Cc6nnn(CCc7c[nH]c8ccc(OC)cc78)c6C(C)(C)[C@@H]5CC[C@]43C)[C@@H]12 | 6.06 | 6.52 | 8.9 | 10 | inactive | inactive | inactive | inactive | inactive | inactive | inactive | inactive | inactive | inactive | inactive | inactive | inactive
3 | C=C(C)[C@@H]1CC[C@]2(CO)CC[C@]3(C)[C@H](CC[C@@H]4[C@@]5(C)CC[C@H](O)C(C)(C)[C@@H]5CC[C@]43C)[C@@H]12 [BETULIN] | < 4.00 | 4.96 | 7.6 |  |  |  |  |  |  |  |  |  |  |  |  |  | 
4 | C=C(C)[C@@H]1CC[C@]2(C(=O)O)CC[C@]3(C)[C@H](CC[C@@H]4[C@@]5(C)Cc6nnn(Cc7ccncc7)c6C(C)(C)[C@@H]5CC[C@]43C)[C@@H]12 | 5.60 | 5.62 | 17 | 7 | inactive | inactive | inactive | inactive | inactive | inactive | inactive | inactive | inactive | inactive | inactive | inactive | inactive
5 | C=C(C)[C@@H]1CC[C@]2(C(=O)O)CC[C@]3(C)[C@H](CC[C@@H]4[C@@]5(C)Cc6nnn(CC7CCCCC7)c6C(C)(C)[C@@H]5CC[C@]43C)[C@@H]12 | 4.89 | 4.85 | 79 |  | inactive | inactive | inactive | inactive | inactive | inactive | inactive | inactive | inactive | inactive | inactive | inactive | inactive
6 | C=C(C)[C@@H]1CC[C@]2(C(=O)O)CC[C@]3(C)[C@H](CC[C@@H]4[C@@]5(C)Cc6nnn(CCCCCCC)c6C(C)(C)[C@@H]5CC[C@]43C)[C@@H]12 | 5.70 | 5.96 | 16 | 8 | inactive | inactive | inactive | inactive | inactive | inactive | inactive | inactive | inactive | inactive | inactive | inactive | inactive
7 | C=C(C)[C@@H]1CC[C@]2(C(=O)O)CC[C@]3(C)[C@H](CC[C@@H]4[C@@]5(C)Cc6nnn(Cc7ccc(C)cc7)c6C(C)(C)[C@@H]5CC[C@]43C)[C@@H]12 | 5.21 | 5.48 | 57 | 9 | inactive | inactive | inactive | inactive | inactive | inactive | inactive | inactive | inactive | inactive | inactive | inactive | inactive
8 | C=C(C)[C@@H]1CC[C@]2(C(=O)O)CC[C@]3(C)[C@H](CC[C@@H]4[C@@]5(C)Cc6nnn(Cc7cccc8[nH]ccc78)c6C(C)(C)[C@@H]5CC[C@]43C)[C@@H]12 | 7.04 | 7.00 | 2.4 | 27 | inactive | inactive | inactive | inactive | inactive | inactive | inactive | inactive | inactive | inactive | inactive | inactive | inactive
9 | C=C(C)[C@@H]1CC[C@]2(C(=O)O)CC[C@]3(C)[C@H](CC[C@@H]4[C@@]5(C)Cc6nnn(Cc7ccc(C(F)(F)F)cc7)c6C(C)(C)[C@@H]5CC[C@]43C)[C@@H]12 | 5.32 | 5.44 | ≥ 47 | > 10 | inactive | inactive | inactive | inactive | inactive | inactive | inactive | inactive | inactive | inactive | inactive | inactive | inactive
10 | C=C(C)[C@@H]1CC[C@]2(C(=O)O)CC[C@]3(C)[C@H](CC[C@@H]4[C@@]5(C)Cc6nnn(Cc7cc(OC)c(OC)c(OC)c7)c6C(C)(C)[C@@H]5CC[C@]43C)[C@@H]12 | 5.72 | 5.80 | 10 | 5 | inactive | inactive | inactive | inactive | inactive | inactive | inactive | inactive | inactive | inactive | inactive | inactive | inactive
11 | C=C(C)[C@@H]1CC[C@]2(C(=O)O)CC[C@]3(C)[C@H](CC[C@@H]4[C@@]5(C)Cc6nnn(CCc7c[nH]c8ccccc78)c6C(C)(C)[C@@H]5CC[C@]43C)[C@@H]12 | 6.25 | 6.62 | 3.2 | 6 | inactive | inactive | inactive | inactive | inactive | inactive | inactive | inactive | inactive | inactive | inactive | inactive | inactive
12 | C=C(C)[C@@H]1CC[C@]2(C(=O)O)CC[C@]3(C)[C@H](CC[C@@H]4[C@@]5(C)Cc6nnn(Cc7ccccc7)c6C(C)(C)[C@@H]5CC[C@]43C)[C@@H]12 | 6.07 | 6.15 | 12 | 14 | inactive | inactive | inactive | inactive | inactive | inactive | inactive | inactive | inactive | inactive | inactive | inactive | inactive
13 | C=C(C)[C@@H]1CC[C@]2(C(=O)O)CC[C@]3(C)[C@H](CC[C@@H]4[C@@]5(C)CCC(=O)C(C)(C)[C@@H]5CC[C@]43C)[C@@H]12 [BETUNOLIC ACID] | < 4.00 | < 4.00 | > 100 |  |  |  |  |  |  |  |  |  |  |  |  |  | 
14 | CC(C)[C@@H]1CC[C@]2(C)CC[C@]3(C)[C@H](CC[C@@H]4[C@@]5(C)Cc6nnn([C@@H](C)c7ccccc7)c6C(C)(C)[C@@H]5CC[C@]43C)[C@@H]12 |  |  |  |  | inactive | inactive | inactive | inactive | inactive | inactive | inactive | inactive | inactive | inactive | inactive | inactive | inactive
